Assay outcomes: PubChem BioAssay, several laboratories
Efflux pump inh – inhibitors of Candida antifungal efflux pumps expressed in yeast; S. cerevisiae Candida pump triplex, Nile Red efflux; inhibition, % at 10 µM; 330,000 tested, 0.44% active; AID 485275;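 active = plate passing quality check with inhibition over a set limit, or well fluorescence over plate mean plus 4 SD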;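 also: Nile Red retained in pooled yeast measured as flow cytometry median fluorescence; higher means more Nile Red kept so more efflux inhibition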
Arrestin-AP2 inh – blocks beta-arrestin peptide binding to AP2 adaptin. AID 504490. 340,000 tested, 0.31% active. inhibition, % at 10 µM. FITC-arrestin peptide / GST-AP2 beads, flow cytometry; AP2 beta2 appendage carries R879A mutation;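 active = inhibition above a set limit, near 3 SD of compounds lacking own fluorescence, cut at about 54% in these data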
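system = GST-tagged AP2 beta2-adaptin appendage (R879A) on 4 µm glutathione beads | reagent = FITC-labelled arrestin peptide probe, 50 nM final | schedule = compound with beads 12 min RT, then probe 1 h RT | signal = HyperCyt-sampled flow cytometry, FL1 channel, ex 488/em 535 nm | read-out = percent response from loss of bead-bound FITC fluorescence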
Neddylation inh – blocks human cullin neddylation; 360,000 tested, 0.58% active; P61081+Q13564; TR-FRET cullin neddylation, biochemical; AID 651699; inhibition, % at 25 µM; in the data active = inhibition above about 36%
Pemphigus Ab inh – human desmoglein-3 autoantibody binding inhibition | P32926 | DSG3-coupled beads, scFv-anti-DSG3-GFP binding, flow cytometry; stronger effect = lower value | binding (percent of control), % at 10 µM | 310,000 tested, 0.48% active | AID 588358;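 active = binding more than 3 SD below its plate's average and above zero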;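 also: hits lower antibody fragment binding to DSG3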
Target sequence (P32926 whole entry, looked up, the tested form may be a part): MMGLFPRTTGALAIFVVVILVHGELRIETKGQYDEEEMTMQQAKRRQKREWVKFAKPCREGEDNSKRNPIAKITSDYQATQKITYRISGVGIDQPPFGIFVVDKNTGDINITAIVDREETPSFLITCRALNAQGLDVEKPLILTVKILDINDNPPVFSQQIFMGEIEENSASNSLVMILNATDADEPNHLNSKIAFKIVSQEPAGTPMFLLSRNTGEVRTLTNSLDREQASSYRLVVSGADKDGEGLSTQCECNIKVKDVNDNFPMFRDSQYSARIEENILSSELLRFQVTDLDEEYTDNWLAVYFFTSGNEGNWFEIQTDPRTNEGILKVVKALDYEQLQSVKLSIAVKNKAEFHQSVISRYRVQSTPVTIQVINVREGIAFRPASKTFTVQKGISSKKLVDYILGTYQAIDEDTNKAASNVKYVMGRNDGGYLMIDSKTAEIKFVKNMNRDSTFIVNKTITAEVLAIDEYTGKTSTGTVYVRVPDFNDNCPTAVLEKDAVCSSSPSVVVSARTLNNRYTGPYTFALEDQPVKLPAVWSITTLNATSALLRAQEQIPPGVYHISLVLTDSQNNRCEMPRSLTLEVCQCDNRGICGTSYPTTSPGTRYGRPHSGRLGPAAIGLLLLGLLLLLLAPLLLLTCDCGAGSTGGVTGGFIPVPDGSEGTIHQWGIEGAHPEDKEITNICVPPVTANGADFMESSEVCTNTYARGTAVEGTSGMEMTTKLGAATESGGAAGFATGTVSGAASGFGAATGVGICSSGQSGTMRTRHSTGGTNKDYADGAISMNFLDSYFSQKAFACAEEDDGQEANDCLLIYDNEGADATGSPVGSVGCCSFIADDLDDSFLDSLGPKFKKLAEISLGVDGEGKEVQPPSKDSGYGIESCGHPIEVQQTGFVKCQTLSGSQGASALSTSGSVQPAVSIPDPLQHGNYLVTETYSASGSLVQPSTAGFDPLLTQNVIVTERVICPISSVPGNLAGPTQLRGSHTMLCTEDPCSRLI
Each line names hits and unclear results; the compound was inactive in the other large screens. Rows were chosen to be rich in hits. Some 1.7% of all compounds tested hit in one or more screens of this group.

CCc1nc2ccc(C(=O)NCCCN3CCN(c4ccc(F)cc4)CC3)cc2nc1CC	none
CCOc1ccc2c(c1)C(NC(C)=O)C(=O)N2CCN1CCOCC1 (centres undefined)	Pemphigus Ab inh 80.6
COc1ccc(NC(=O)C2CC(=O)N(c3ccccc3C)C2)c(OC)c1 (centres undefined)	none
Cn1cnnc1SCc1ccc(C(=O)N/N=C/c2cccs2)cc1	none
CCCCCC[N+](C)(C)CCSSCC[N+](C)(C)CCCCCC	none
CCOC(=O)c1ccc(NC(=O)c2ccc(C)c(S(=O)(=O)N3CCOCC3)c2)cc1	none
Cc1cc(/C=N/NC(=O)c2cccc(N(C)C)c2)c(C)n1-c1cc(C(=O)O)cc(C(=O)O)c1	Neddylation inh 39 (no result: Efflux pump inh)
COc1ccccc1NS(=O)(=O)c1ccc(C(=O)NCC2(N(C)C)CCCCC2)cc1	none
O=C(CCn1nc(-c2ccc(Cl)cc2)c2ccccc2c1=O)NN1CCOCC1	Pemphigus Ab inh 82
NC(=O)c1cc(NC(=O)CCc2nc3ccccc3s2)cc(C(N)=O)c1	none
CC(=O)Nc1ccc2c(=O)n(-c3ccccc3)sc2c1	Pemphigus Ab inh 48 (no result: Efflux pump inh, Arrestin-AP2 inh)
Nc1ccc2cccc(O)c2c1	Pemphigus Ab inh 64 (no result: Efflux pump inh)
O=C(CN1CC[C@@]2(O)CCCC[C@H]2[C@@H]1c1ccc(F)cc1)NCc1ccco1	none
O=C(NC(=S)N1CCOCC1)c1cn(-c2ccccc2)nc1-c1ccccc1	none (no result: Pemphigus Ab inh)
O=C(Nc1ccc(Cl)c(Cl)c1)c1ccc(Cn2c(=O)[nH]c3ccsc3c2=O)cc1	Pemphigus Ab inh 66
Cc1ccc(-c2nc3ccccc3s2)cc1NC(=O)c1cc(-n2cnnc2)ccc1Cl	Pemphigus Ab inh 76
O=C(CCNC(=O)C1CCN(S(=O)(=O)c2ccccc2)CC1)NCc1cccc(Cl)c1	none
CN(CC(=O)Nc1cccc(F)c1)C(=O)CNS(=O)(=O)c1ccc(N(C)C)c([N+](=O)[O-])c1	none
CC(=O)N1CCN(c2ccc(NC(=O)C(c3ccccc3)c3ccccc3)cc2)CC1	Pemphigus Ab inh 38
CCOC(=O)c1cn(-c2nc(-c3ccc(Cl)c(Cl)c3)cs2)c2c(F)c(N3CCOCC3)c(F)cc2c1=O	Efflux pump inh 1.6
Cc1ccc(Sc2ncccc2COC(=O)Nc2c(C)cccc2C)cc1	Pemphigus Ab inh 3.0
CCc1ccc2[nH]c(=O)c(CN(CCN(C)C)C(=O)Nc3ccccc3)cc2c1	none
O=C(OC1CCOC1=O)c1ccc(S(=O)(=O)N2CCCCCC2)cc1 (centres undefined)	none (no result: Pemphigus Ab inh)
O=C(COC(=O)COc1ccc(Cl)cc1)Nc1cccnc1Cl	none (no result: Efflux pump inh, Arrestin-AP2 inh)
O=C(O)c1ccc(NC(=S)NC(=O)c2ccc(-c3ccccc3)cc2)cc1	Pemphigus Ab inh 31
Cc1ccc(-c2nc3ccccc3s2)cc1NC(=S)NC(=O)c1ccccc1	none
Cc1ccc(N2CC(C(=O)Nc3ccc(N4CCOCC4)cc3)CC2=O)cc1C (centres undefined)	Pemphigus Ab inh -0.9
Cc1ccc(C(=O)c2ccc([N+](=O)[O-])cc2)cc1	none
N#Cc1nc(COc2ccc(-c3ccccc3)cc2)oc1NCCCN1CCOCC1	Arrestin-AP2 inh 83
Cc1ccc(CNC(=O)Cc2cccs2)cc1	none
O=C1CCCC(O)=C1C(C#Cc1ccccc1)C1=C(O)CCCC1=O	none
COc1ccc2[nH]c(C)c(CCNC(=S)Nc3cc(C)cc(C)c3)c2c1	none
Cc1cc(O)c(-c2cc(C(=O)NCc3ccc4c(c3)OCO4)[nH]n2)cc1C	Pemphigus Ab inh 82
CCCc1nnc(NC(=O)CCC(=O)NC2CCCc3ccccc32)s1 (centres undefined)	Pemphigus Ab inh 39
CCCNC(=O)CCn1nc(-c2ccc(Cl)cc2)c2ccccc2c1=O	Pemphigus Ab inh 80
CCc1nc2ccc(C(=O)NCc3cccs3)cn2c1N(CC)CCOC	none (no result: Efflux pump inh, Arrestin-AP2 inh, Pemphigus Ab inh)
C[C@H](NC(=O)c1ccco1)C(=O)Nc1cc(S(=O)(=O)N2CCCC2)ccc1OCC(F)(F)F	none (no result: Pemphigus Ab inh)
O=c1c2cc(F)ccc2sn1-c1ccccc1	Pemphigus Ab inh 43.2
CNc1nc(-c2ccccc2)[n+](-c2ccc(C)cc2)s1	Pemphigus Ab inh 1.4
O=C(N/N=C\c1cccc([N+](=O)[O-])c1O)C1COc2ccccc2O1 (centres undefined)	Pemphigus Ab inh 31
N/C(=N\OC(=O)Cc1ccccc1)c1cccnc1	none
CC(C)(C)C1CCC(OCC(O)CN2CCN(c3ccccn3)CC2)CC1 (centres undefined)	none
O=C(CCc1nc2ccccc2c(=O)[nH]1)OCc1ccc(-c2ccccc2)cc1	Pemphigus Ab inh 7.9
CCOc1cc(CN2CCN(c3ncccn3)CC2)ccc1OC	Pemphigus Ab inh 84
COc1ccc(Cn2c(C)nc3c(c2=O)c2nc4ccccc4nc2n3Cc2ccco2)cc1	none (no result: Efflux pump inh)
COc1ccc2[nH]c(C)c(CCNC(=S)Nc3cc(C)ccc3C)c2c1	Pemphigus Ab inh -16
CCOC(=O)Cc1csc(NC(=O)CSc2nccn2C)n1	none
Cc1cccc(CS(=O)(=O)c2ncc(Cl)c(C(=O)Nc3nnc(C(C)C)s3)n2)c1	Pemphigus Ab inh 92.5
COC(=O)c1c(NC(=O)COc2ccc(Cl)cc2)sc2c1CC(C)(C)NC2(C)C	none
Cc1ccc(OC(F)F)c(NC(=O)Nc2cccc(C(F)(F)F)c2)c1	none
CCOc1ccc(NC(=O)COC(=O)c2ccc3c(c2)OCCO3)cc1	none
CCOC(=O)c1ccc(Nc2ccc(-c3ccc(OC)c(OC)c3)nn2)cc1	Pemphigus Ab inh 86
COC(=O)C(C(=O)OC)c1ccc(-n2cccc2)cc1	Arrestin-AP2 inh 56
Cc1ccc(C(C)C)c(OCc2ccc(C(=O)N/N=C/c3ccc(C(=O)O)cc3)cc2)c1	none
Cc1ccc(NC(=O)c2csc(-c3ccccc3)c2C)cc1	Pemphigus Ab inh -23.8 (no result: Efflux pump inh)
Cc1ccc(S(=O)(=O)CC(=O)c2cc3cccc(C)c3oc2=O)cc1	Pemphigus Ab inh 49
N#C/C(=C/c1ccc(-c2cc(C(=O)O)cc(C(=O)O)c2)o1)c1nc2ccccc2s1	Efflux pump inh 0.8 (no result: Arrestin-AP2 inh, Neddylation inh, Pemphigus Ab inh)
CCc1cc(=O)oc2cc(C)cc(OCC(=O)NCc3ccncc3)c12	none (not shown: Neddylation inh)
O=C1C(=C2SCCCS2)CC/C1=C\c1ccc(F)cc1	none
COc1ccc(Nc2nc(C)cc(C)c2C#N)cc1OC	Pemphigus Ab inh 12
O=[N+]([O-])c1ccc(S(=O)(=O)CC2CSc3nc4ccccc4n32)cc1 (centres undefined)	Pemphigus Ab inh -10
CCc1cc2c(=O)n(-c3ccccc3)c(=S)[nH]c2s1	none
CN(C)c1ccc(/C=C/c2cc[n+]([O-])cc2)cc1	none (no result: Arrestin-AP2 inh, Neddylation inh, Pemphigus Ab inh)
CC(C)Oc1ccc(C(=O)Nc2ccc(NC(=O)c3ccco3)c(Cl)c2)cc1	Pemphigus Ab inh 54.1 (not shown: Neddylation inh)
COC(=O)c1ccc(-c2sc3nc(N4CCOCC4)c4c(c3c2N)CC(C)(C)OC4)o1	Pemphigus Ab inh 38 (not shown: Neddylation inh)
COc1ccc(NC(=O)c2oc3ccccc3c2NC(=O)c2ccc(OC)c(OC)c2)c(OC)c1	Pemphigus Ab inh 7.3 (not shown: Efflux pump inh, Neddylation inh)
Cc1ccc(-c2nc(CS(=O)CC(=O)NCCC(C)C)c(C)o2)cc1 (centres undefined)	Pemphigus Ab inh 72.3
COc1ccc(Nc2ncnc3c2cnn3-c2cccc(C)c2)cc1OC	Pemphigus Ab inh 34 (not shown: Efflux pump inh, Neddylation inh)
